Results taken from article PMC6153321 (Pharmacology Research & Perspectives, 2018).
Each block holds one compound with its values, some of them ahead of it. Bridge positions count the residues as written; N and C are the ends. Square brackets hold non-standard residues; d marks the D form. Ends that are not written are not given here. Peptide text beside a SMILES is read from it. I, II: the chains in the order shown. S5 = C=CCCC[C@](C)(N)C(=O)O

How the values were obtained:
RXFP3 [1] = target: T1, RXFP3 (Homo sapiens, UniProt Q9NSD7); test: CAMYEL BRET inhibition of forskolin-stimulated cAMP, CHO-RXFP3 cells; type: cell-based; conditions: agonist 100 nmol L^−1‐10 μmol L^−1, at about 20‐25 minutes
T1 sequence (Q9NSD7 1-469): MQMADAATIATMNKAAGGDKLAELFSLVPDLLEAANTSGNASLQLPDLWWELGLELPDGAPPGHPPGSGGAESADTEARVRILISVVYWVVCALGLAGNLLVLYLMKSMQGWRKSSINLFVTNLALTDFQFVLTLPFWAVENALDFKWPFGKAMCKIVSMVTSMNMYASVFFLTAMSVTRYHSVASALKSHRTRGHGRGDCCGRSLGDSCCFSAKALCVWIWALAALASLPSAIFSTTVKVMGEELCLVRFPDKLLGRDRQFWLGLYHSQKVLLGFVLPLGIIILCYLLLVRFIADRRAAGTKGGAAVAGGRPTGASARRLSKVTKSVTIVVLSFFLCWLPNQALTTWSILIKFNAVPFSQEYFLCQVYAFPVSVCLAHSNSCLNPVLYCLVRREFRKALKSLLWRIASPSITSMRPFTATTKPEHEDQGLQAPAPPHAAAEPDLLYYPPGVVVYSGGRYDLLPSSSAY

RXFP3 [2] = target: T1, RXFP3; test: CAMYEL BRET inhibition of forskolin-stimulated cAMP, HEK-RXFP3 cells; type: cell-based; conditions: 45 minutes, mean ± SEM, three independent experiments
β‐adrenoceptors [3] = test: CAMYEL BRET isoprenaline-induced cAMP, HEK293A parental cells; type: cell-based, human; conditions: 10 μmol L^−1
Method in brief: (§1)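 HEK293A parental or Gαs-knockout cells were co-transfected with CAMYEL and RXFP1, then reseeded overnight in phenol-red-free HEPES medium. Isoprenaline (10 μmol L⁻¹) served as a control for endogenous Gαs-coupled β-adrenoceptor signalling. Read-out: vehicle-subtracted, sign-inverted 535/475 nm BRET ratio; three independent experiments.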

β‐adrenoceptors [4] = test: CAMYEL BRET isoprenaline-induced cAMP, HEK293A ΔGαs cells; type: cell-based, human; conditions: 10 μmol L^−1
Method in brief: as §1

adenylate cyclase [5] = test: CAMYEL BRET forskolin-induced cAMP, HEK293A parental cells; type: cell-based, human; conditions: 45 minutes, three independent experiments
adenylate cyclase [6] = test: CAMYEL BRET forskolin-induced cAMP, HEK-RXFP2 cells; type: cell-based, human; conditions: 45 minutes
Method in brief: (§2)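 HEK cells stably expressing RXFP1 (HEK293T background) or RXFP2 were transiently transfected with CAMYEL, then reseeded next day in phenol-red-free complete medium with 25 mmol L⁻¹ HEPES. At 37°C, cells got coelenterazine h (5 μmol L⁻¹ final) for a 5-min baseline, then vehicle, forskolin or agonist for 45 min. Read-out was vehicle-subtracted citrine/Rluc BRET ratio, sign-inverted. Agonist curves at 5 and 45 min as % of 10 μmol L⁻¹ forskolin maximum; n=3.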

adenylate cyclase [7] = conditions: cited from earlier work
adenylate cyclase [8] = test: CAMYEL BRET forskolin-induced cAMP, HEK293A ΔGαs cells; type: cell-based, human
adenylate cyclase [9] = test: CAMYEL BRET forskolin-induced cAMP, THP-1 CAMYEL cells; type: cell-based, human; conditions: high-CAMYEL THP‐1 cells, three independent experiments
adenylate cyclase [10] = test: CAMYEL BRET forskolin-induced cAMP, HEK-RXFP1 cells; type: cell-based, human; conditions: 45 minutes, three independent experiments
Method in brief: as §2

RXFP2 = RXFP2 (Homo sapiens, UniProt Q8WXD0); test: CAMYEL BRET real-time cAMP activation, HEK-RXFP2 cells; type: cell-based
Sequence of RXFP2 (Q8WXD0 whole entry): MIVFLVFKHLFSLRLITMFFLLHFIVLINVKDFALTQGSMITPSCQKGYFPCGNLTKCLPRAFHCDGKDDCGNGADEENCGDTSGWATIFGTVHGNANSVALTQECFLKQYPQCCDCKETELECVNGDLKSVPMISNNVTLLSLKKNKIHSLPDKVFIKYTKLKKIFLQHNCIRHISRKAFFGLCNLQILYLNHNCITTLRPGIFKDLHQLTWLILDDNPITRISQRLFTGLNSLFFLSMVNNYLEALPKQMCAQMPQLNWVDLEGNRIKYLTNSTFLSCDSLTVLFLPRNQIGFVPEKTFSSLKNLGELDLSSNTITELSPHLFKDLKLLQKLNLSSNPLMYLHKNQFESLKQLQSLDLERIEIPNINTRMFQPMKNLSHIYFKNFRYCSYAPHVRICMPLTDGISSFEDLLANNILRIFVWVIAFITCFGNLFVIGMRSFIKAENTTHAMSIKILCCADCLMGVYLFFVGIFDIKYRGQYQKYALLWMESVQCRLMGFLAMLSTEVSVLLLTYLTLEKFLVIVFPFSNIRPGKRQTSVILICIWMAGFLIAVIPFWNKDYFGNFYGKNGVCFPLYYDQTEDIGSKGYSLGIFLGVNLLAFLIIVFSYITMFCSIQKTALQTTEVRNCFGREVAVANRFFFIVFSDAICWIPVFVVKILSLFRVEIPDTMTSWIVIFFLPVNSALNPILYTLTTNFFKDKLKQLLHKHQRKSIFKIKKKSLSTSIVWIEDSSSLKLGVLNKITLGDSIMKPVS
Method in brief: as §2

GH3B6 cells = conditions: cited from earlier work

- inhibition of forskolin-stimulated cAMP at higher concentrations (RXFP3 [1]): Complete or near‐complete inhibition
- pEC50 (RXFP3 [2]): Ambiguous
Compound: CC[C@H](C)[C@@H]1NC(=O)[C@H](Cc2ccccc2)NC(=O)[C@H](CCC(=O)O)NC(=O)[C@H](CCCNC(=N)N)NC(=O)CNC(=O)[C@@H](NC(=O)[C@H](CC(C)C)NC(=O)[C@H](CCCNC(=N)N)NC(=O)[C@@H](NC(=O)CNC(=O)[C@H](Cc2ccc(O)cc2)NC(=O)[C@@H]2CCCN2C(=O)[C@H](C)NC(=O)[C@H](C)NC(=O)[C@@H](N)CCCNC(=N)N)C(C)C)CSSC[C@H](N)C(=O)N[C@@H](CCCCN)C(=O)N[C@@H](Cc2c[nH]c3ccccc23)C(=O)NCC(=O)N[C@@H](C)C(=O)N[C@@H](CO)C(=O)N[C@@H](CCCCN)C(=O)N[C@@H](CO)C(=O)N[C@@H](CCC(=O)O)C(=O)N[C@@H]([C@@H](C)CC)C(=O)N[C@@H](CO)C(=O)N[C@@H](CO)C(=O)N[C@@H](CC(C)C)C(=O)N[C@H](C(=O)O)CSSC[C@@H](C(=O)NCC(=O)NCC(=O)N[C@@H](CO)C(=O)N[C@@H](CCCNC(=N)N)C(=O)N[C@@H](Cc2c[nH]c3ccccc23)C(=O)O)NC(=O)[C@H]([C@@H](C)O)NC(=O)[C@H](Cc2ccccc2)NC(=O)[C@H]([C@@H](C)CC)NC(=O)[C@H](C(C)C)NC(=O)[C@H](C)NC(=O)[C@H](CCCNC(=N)N)NC1=O [Analogue 2]

Compound: CC(C)NCC(O)c1ccc(O)c(O)c1 (centres unmarked) [Isoprenaline]
- cAMP response to isoprenaline (β‐adrenoceptors [3]): robust in the parental cells
- cAMP response to isoprenaline (β‐adrenoceptors [4]): abolished in the ΔGαs cells

- inhibition of forskolin-stimulated cAMP at higher concentrations (RXFP3 [1]): Complete or near‐complete inhibition
Compound: CC[C@H](C)[C@@H]1NC(=O)[C@H](Cc2ccccc2)NC(=O)[C@@](C)(NC(=O)[C@H](CCCNC(=N)N)NC(=O)CNC(=O)[C@@H](N)CO)CCCC=CCCC[C@@](C)(C(=O)N[C@H](C(=O)N[C@H](C(=O)N[C@@H](Cc2ccccc2)C(=O)N[C@H](C(=O)N[C@@H](CO)C(=O)NCC(=O)NCC(=O)N[C@@H](CO)C(=O)N[C@@H](CCCNC(=N)N)C(=O)N[C@@H](Cc2c[nH]c3ccccc23)C(N)=O)[C@@H](C)O)[C@@H](C)CC)C(C)C)NC(=O)[C@H](CCCNC(=N)N)NC1=O [Peptide 5] (H-SGR[S5]FIR[S5]VIFTSGGSRW-NH2; staple 4-8; N-terminus and C-terminus assumed)

- potency (pEC50) of forskolin (adenylate cyclase [6]; HEK‐RXFP2, three independent experiments): 5.92 ± 0.08
- potency of forskolin (pEC50) (adenylate cyclase [8]; 45 minutes, HEK293A ΔGαs with re‐expression of Gαs, three independent experiments): 7.1 ± 1.29
- potency of forskolin (pEC50) (adenylate cyclase [9]; 5 minutes): 5.29 ± 0.03
- potency of forskolin (pEC50) (adenylate cyclase [9]; 45 minutes): 4.93 ± 0.05
- potency (pEC50) of forskolin (adenylate cyclase [10]): 6.77 ± 0.07
Compound: C=C[C@@]1(C)CC(=O)[C@]2(O)[C@@]3(C)[C@@H](O)CCC(C)(C)[C@@H]3[C@H](O)[C@H](OC(C)=O)[C@@]2(C)O1 [forskolin]
- potency of forskolin (pEC50) (adenylate cyclase [5]): 5.91 ± 0.04
- forskolin potency in HEK‐RXFP2 relative to HEK‐RXFP1 cells (adenylate cyclase [6]; P < 0.01): nearly ten times lower than that seen in the HEK‐RXFP1 cells
- affinity for adenylate cyclase in the absence of Gαs (adenylate cyclase [7]): lower affinity for adenylate cyclase in the absence of Gαs
- forskolin-induced cAMP activity (adenylate cyclase [8]; HEK293A ΔGαs, without Gαs re-expression): very weak cAMP activity
- forskolin concentration required to detect a cAMP increase (adenylate cyclase [8]; HEK293A ΔGαs, increase only transient): > 10 µmol/L

- potency increase between 5 and 45 minutes (RXFP2; P < 0.01): ~10 fold
- temporal pattern of cAMP activity (RXFP2; sub‐maximal concentrations): slow, sustained increases
Compound: I: PTPEMREKLCGHHFVRALVRVCGGPRWSTEA / II: AAATNPARYCCLSGCTQQDLLTLCPY (disulfide I:10-II:11, I:22-II:24, II:10-II:15) [INSL3]

Compound: thyrotropin‐releasing hormone
- cAMP activity reported by AC8‐localized sensor (GH3B6 cells): increases in cAMP activity
- cAMP activity reported by cytosolic or plasma membrane FRET biosensors (GH3B6 cells): not the cytosolic or membrane forms

Compound: vasoactive intestinal peptide: treatment of GH3B6 cells in cited work (ref 49) (HSDAVFTDNYTRLRKQMAVKKYLNSILN; ends and bridges not checked; UniProt P01282 125-152, looked up)
- cAMP activity reported by AC8‐localized sensor (GH3B6 cells): not detected by an AC8‐localized sensor
